High-throughput results from PubChem.
UCH37 DUB inh: blocks the human deubiquitinase UCH37 | purified proteasome/UCH37, Ub-AMC cleavage fluorescence | Q9Y5K5 | actives 0.33% (n = 330,000) | AID 588478 | inhibition, % (no concentration beside the values);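 active = mean inhibition over replicate wells above about 20%, limit read from the data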;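 note: 0% = compound-free wells with enzyme and 100% = wells lacking proteasome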
Target sequence (Q9Y5K5 whole entry, looked up): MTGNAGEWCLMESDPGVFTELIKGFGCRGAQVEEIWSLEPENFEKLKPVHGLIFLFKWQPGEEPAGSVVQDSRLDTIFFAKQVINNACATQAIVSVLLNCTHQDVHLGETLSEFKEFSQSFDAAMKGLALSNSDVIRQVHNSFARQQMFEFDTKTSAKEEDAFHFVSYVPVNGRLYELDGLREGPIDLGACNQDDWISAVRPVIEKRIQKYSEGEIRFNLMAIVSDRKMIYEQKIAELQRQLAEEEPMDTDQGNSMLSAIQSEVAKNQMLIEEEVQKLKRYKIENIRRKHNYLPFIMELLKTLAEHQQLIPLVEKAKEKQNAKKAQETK
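Material: human UCH37 enzyme supplied as purified proteasome complex / Amount: 0.15 nM proteasome as dispensed / Buffer or medium: pH 7.4 Tris-HCl (50 mM) with ovalbumin, ATP-MgCl2, DTT / Times: preincubation 30 min, reaction 25 min, room temperature / Technique: AMC fluorescence from Ub-AMC cleavage, excitation 355 nm, emission 460 nm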
MEKK2 WT-MEK5: raises or lowers MEK5 binding to wildtype human MEKK2 PB1 domain | AID 1531 | binding response (% of control), % at 10 µM | actives 1.1% (n = 290,000) | bead flow cytometry, Alexa488-MEK5 binding to MEKK2 WT; actives lie on both sides | Q9Y2U5; in the data active = binding response below about 67% or above about 130%
UBC13 inh: blocks human UBC13 polyubiquitin chain formation; P61088; TR-FRET; inhibition, % at 20 µM; actives 0.47% (n = 330,000); AID 485273; in the data active = inhibition above about 45%, passing the limit was not always enough
Target sequence (P61088 whole entry, looked up): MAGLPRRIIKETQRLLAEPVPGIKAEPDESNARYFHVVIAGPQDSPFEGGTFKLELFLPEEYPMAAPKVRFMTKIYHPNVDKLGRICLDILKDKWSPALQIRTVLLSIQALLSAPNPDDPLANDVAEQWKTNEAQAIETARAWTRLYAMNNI
MEKK2mut PB1 HTS: signal of MEK5 binding to mutant human MEKK2 PB1 domain; bead flow cytometry, Alexa488-MEK5 binding to MEKK2 mutant; percent response, % at 10 µM; actives 0.35% (n = 290,000); AID 1530; in the data active = percent response above about 24%, passing the limit was not always enough
MEKK3 PB1 HTS: raises or lowers MEK5 binding to the human MEKK3 PB1 domain; bead-based flow cytometry, Alexa488-MEK5 binding to MEKK3; actives lie on both sides; 0 = blocked by unlabeled MEK5, 100 = vehicle; binding response (% of control), % at 10 µM; actives 1.4% (n = 290,000);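 active = binding response more than 3 SD above or below the average of its plate-row segment, actives on both sides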;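 note: Alexa488 bead fluorescence after subtracting the streptavidin-only scavenger bead signal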
Apaf1 inhib: inhibitors of human Apaf-1 apoptosome; actives 0.71% (n = 330,000); reconstituted apoptosome caspase-3 activity, DEVD-Rh110 fluorescence; O14727; AID 489030; inhibition, % at 20 µM; active = inhibition of at least 40% at 20 µM;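 note: plate controls were DMSO wells for no effect and DEVD-CHO caspase inhibitor wells for full effect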
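Medium: Hepes buffer, pH 7.5 / System: biochemical Apaf-1 apoptosome reconstitution / Measured by: Rh110 fluorescence, excitation 480 nm, emission 540 nm / Times: compound with Apaf-1, dATP, procaspase-3 30 min, then 50 min reaction, room temperature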
MEKK2wt confirm: raises or lowers MEK5 binding to wildtype human MEKK2, retest | bead flow cytometry, Alexa488-MEK5 binding to MEKK2 WT; actives lie on both sides | shares compounds with MEKK3 PB1 HTS | actives 2.4% (n = 5,900) | binding response (% of control), % at 10 µM; in the data active = binding response below about 16% or above about 210%; inactive = in between
MEKK2mut confirm: signal of MEK5 binding to mutant human MEKK2, retest; shares compounds with MEKK3 PB1 HTS; bead flow cytometry, Alexa488-MEK5 binding to MEKK2 mutant; percent response, % at 10 µM; actives 2% (n = 5,900); AID 1893; in the data active = percent response mostly above about 71%, no sharp cut-off; inactive = mostly below about 38%;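 note: higher means compound restores mutant binding toward wildtype level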
MEKK3 confirm: MEKK3-MEK5 PB1 inhibition, single concentration confirmation; shares compounds with MEKK3 PB1 HTS; bead flow cytometry, Alexa488-MEK5 binding to MEKK3; active compounds read low; binding response (% of control), % at 10 µM; actives 1.8% (n = 5,900);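 active = binding response below 72% of control, or above a set upper limit, though filed actives all read lower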;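 note: 100% = DMSO only wells and 0% = binding blocked by excess unlabeled MEK5; lower values mean stronger disruption of MEK5 binding to MEKK3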
* = called active by the depositor; . = no result shown; [ ] = remark or other dose. In the library only some 3% were active in any assay of this set; here they are far more common.

SMILES	UCH37 DUB inh	MEKK2 WT-MEK5	UBC13 inh	MEKK2mut PB1 HTS	MEKK3 PB1 HTS	Apaf1 inhib	MEKK2wt confirm	MEKK2mut confirm	MEKK3 confirm
COCCNC(=O)C(=O)NCC1OCCN1S(=O)(=O)c1ccc2c(c1)OCCO2 (stereo not given)	0	124	18	23	129*	-21	104	4	105
COCCNC(=S)NN=C1CCCCCC1	0	7.0*[inhibitor]	.	-46	4.0*[inhibitor]	.	102	0	102
COc1ccc(S(=O)(=O)Nc2cccc(-n3cnnn3)c2)cc1	0	101	-15	2	101	0	.	.	.
CCCCCCCCSc1nnc2[nH]c(=O)cc(N)n12	2	111	-6	0	115	3	.	.	.
CCOC(=O)N/N=C/c1cn(CCCOc2ccccc2)c2ccccc12	.	100	-8	-1	140*	13	93	-4	99
CCc1ccc(-c2csc(-c3c[nH]c4ccccc34)n2)cc1	-5	132	18	1	108	17	.	.	.
O=C(/C=C/c1ccco1)N(Cc1ccc(F)cc1)C1CCS(=O)(=O)C1 (stereo not given)	4	63*[inhibitor]	-6	-17	59*[inhibitor]	-12	97	-1	98
CNC(C)C#Cc1ccc2sc3cccc(OC)c3c(=O)c2c1 (stereo not given)	.	100	16	14	100	6	.	.	.
CC1CCCN(c2nc3ccccc3nc2C(C#N)S(=O)(=O)c2ccccc2)C1 (stereo not given)	-2	.	-3	.	.	11	.	.	.
N#Cc1c(-c2ccc3c(c2)OCO3)csc1N	2	116	3	6	123*	9	105	4	105
CCOC(=O)C(C)Sc1nc(=O)n2cc(C)ccc2n1 (stereo not given)	-14	54	-5	-15	45*[inhibitor]	-10	117	7	103
CC(=O)Nc1ccc(S(=O)(=O)N2CCCC2C(=O)Nc2ccc(F)cc2)cc1 (stereo not given)	0	102	-5	2	102	-4	.	.	.
Cc1ccc(C(C)C)c(OCCNCCc2ccccc2)c1	4	160*	22	9	112	27	98	-4	99
CC(Nc1cc(N2CCNCC2)ccc1[N+](=O)[O-])c1ccccc1 (stereo not given)	9	132	-26	4	163*	6	129	28	106
CC(C)(C)NCc1cc(Cl)ccc1OCc1ccccc1F	-2	70	-20	-22	75*[inhibitor]	9	101	0	99
O=C(/C=C/c1ccc(N2CCC(c3ccccc3)=N2)cc1)c1ccccc1	8	.	-39	281*	78	18	94	-50	78
COC(=O)Cn1c(CN2CCc3ccccc3C2)nc2c1c(=O)n(C)c(=O)n2C	5	100	-3	6	97	1	.	.	.
CC(C)CNC(=O)CN1C(=O)NC(Cc2c[nH]c3ccccc23)C1=O (stereo not given)	0	76	2	-27	67*[inhibitor]	4	110	9	105
CC(=NNC(=O)c1n[nH]c2c1CCC2)c1ccco1	3	.	.	.	.	.	.	.	.
CC1(C)O[C@@H]2C[C@H]3[C@@H]4CCC5=CC(=O)C=C[C@]5(C)[C@@]4(F)[C@@H](O)C[C@]3(C)[C@]2(C(=O)CO)O1	1	95	-9	4	109	-3	.	.	.
CCCn1c(C)cc(C(=O)CSc2nc3nc(C)cc(C)n3n2)c1C	7	104	0	1	135*	-2	105	4	99
CCN(CC)CCN(C(=O)c1ccc2c(c1)OCCO2)c1nc2cc(C)cc(C)c2s1	2	131	9	10	102	23	.	.	.
CCOc1ccc(C(Nc2ccc(C)cc2)P2(=O)OCCCO2)cc1 (stereo not given)	6	100	7	1	102	-11	.	.	.
Cc1sc2ncnc(Sc3nnnn3-c3ccccc3)c2c1C	-13	81	12	-14	78*[inhibitor]	3	91	-14	95
COC(=O)N/N=C/c1cn(CCOc2ccccc2)c2ccccc12	.	-17*[inhibitor]	-5	-38	-1.0*[inhibitor]	1	97	-7	102
SMILES	UCH37 DUB inh	MEKK2 WT-MEK5	UBC13 inh	MEKK2mut PB1 HTS	MEKK3 PB1 HTS	Apaf1 inhib	MEKK2wt confirm	MEKK2mut confirm	MEKK3 confirm
COc1ccc(C2c3[nH]c4ccccc4c3CCN2C(=O)c2cn3ccccc3n2)c(F)c1 (stereo not given)	0	73	-9	-14	80	14	.	.	.
COc1ccc2[nH]c3c(c2c1)CCN1C(=O)C(CC(=O)NC(C)(C)C)C[C@H](C(=O)N2CCOCC2)[C@@]31CCC1CCCC1 (stereo not given in full)	-1	.	.	.	.	25	.	.	.
CC1CCCN(CCCNC(=O)C2CCCN(c3ncnc4c3nc3n4CCCCC3)C2)C1 (stereo not given)	2	110	24	0	99	7	.	.	.
CC1(C)CC(=O)C2=C(C1)N(c1ccccc1)C(=O)C2(O)C(F)(F)F (stereo not given)	7	103	6	0	108	7	.	.	.
O=C(NCCc1csc(-c2cccnc2)n1)c1ccccc1Br	0	94	4	-7	93	-17	.	.	.
COc1ccc(CCNCC(O)Cn2c3ccccc3c3ccccc32)cc1OC (stereo not given)	5	159*	27	23	106	8	165	36	111
Cc1ccc(C)c2nc3sc(C(=O)N4CCCc5ccccc54)c(N)c3cc12	6	.	-8	.	.	16	.	.	.
O=C(NCCc1ccc(F)cc1)Nc1ccccc1	5	100	0	3	98	-2	.	.	.
Cc1nc2c(-c3ccc(F)cc3)c(C)nn2c(C)c1CCC(=O)Nc1ccccc1F	-18	48	9	-13	45*[inhibitor]	9	94	-7	99
CC1CN(C(=O)c2ccc(Oc3ccccc3)cc2)CC(C)O1 (stereo not given)	4	86	-22	-4	70*[inhibitor]	-4	99	-5	98
O=C(CSc1n[nH]c(=O)[nH]c1=O)c1ccccc1[N+](=O)[O-]	-1	70	7	-33	64*[inhibitor]	-13	102	3	107
